Data reported in ChEMBL document CHEMBL2057117, “Oxoquinoline acyclonucleoside phosphonate analogues as a new class of specific inhibitors of human immunodeficiency virus type 1” (Bioorg Med Chem Lett, 2012).
pEC50, pKi: −log10 of the molar value.

What was measured:
[1] = tested on: Human immunodeficiency virus 1; assay: Antiviral activity against R5-tropic Human immunodeficiency virus 1 Ba-L subtype B infected in human PBMC assessed as inhibition of viral replication after 7 days by ELISA; type: functional, organism-based; conditions: 168 h
How it was run: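 Phytohemagglutinin-stimulated PBMCs (2–3 days), then kept in medium with recombinant human IL-2, infected with HIV-1 Ba-L (R5-tropic, subtype B) and treated with a range of concentrations (µM). After 7 days, p24 antigen in culture supernatants was measured by capture ELISA. EC50 is the concentration reducing replication 50% versus infected controls. Mean ± SD of three independent experiments. AZT positive control.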

[2] = Selectivity ratio of CC50 for human PBMC to EC50 for R5-tropic Human immunodeficiency virus 1 Ba-L subtype B
How it was run: (§1)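 Selectivity index is calculated as CC50 (XTT viability in PBMCs, 7 days) divided by EC50 (p24 ELISA, HIV-1 Ba-L-infected PBMCs, 7 days).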

[3] = Cytotoxicity against human PBMC after 7 days by XTT assay; type: cell-based; conditions: PBMC (peripheral blood mononuclear cells)
How it was run: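 Confluent PBMCs were exposed to a range of compound concentrations for 7 days, and viability was then read by XTT. CC50 is the concentration giving 50% cytotoxicity relative to untreated controls. Mean ± SD of three independent experiments.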

[4] = tested on: Human immunodeficiency virus 1; assay: Antiviral activity against Human immunodeficiency virus 1 Ba-L infected in macrophages assessed as inhibition of viral replication; type: functional, organism-based
[5] = Selectivity ratio of CC50 for human PBMC to EC50 for Human immunodeficiency virus 1 Ba-L; how it was run: as §1
[6] = tested on: Human immunodeficiency virus 1; assay: Antiviral activity against Human immunodeficiency virus 1 infected in human PBMC assessed as inhibition of viral replication; type: functional, organism-based
How it was run: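 Human PBMCs stimulated with phytohemagglutinin for 2–3 days, then kept in medium with recombinant human IL-2. Cells infected with HIV-1 Ba-L (R5-tropic, subtype B) and exposed to a range of compound concentrations for seven days. Supernatant p24 antigen measured by capture ELISA. EC50 is the concentration giving 50% less replication than infected controls. Mean ± SD of three independent experiments.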

[7] = biological target: Human immunodeficiency virus type 1 reverse transcriptase (Human immunodeficiency virus 1, UniProt Q72547); assay: Inhibition of Human immunodeficiency virus 1 reverse transcriptase

SMILES | pEC50 [1] | Ratio CC50/EC50 [2] | CC50 at 168 h [3] [mM] | pEC50 [4] | Ratio CC50/EC50 [5] | pEC50 [6] | pKi [7]
CCOC(=O)c1cn(CP(=O)(OC(C)C)OC(C)C)c2cc(C)ccc2c1=O | 5.05 | 123.9 | 1.11 | – | – | – | –
O=C(O)c1cn([C@@H]2O[C@H](CO)[C@@H](O)[C@H]2O)c2ccc(Cl)cc2c1=O | – | – | – | 5.31 | 1134 | 5.82 | 6.30
CCOC(=O)c1cn(CP(=O)(OC(C)C)OC(C)C)c2cc(F)ccc2c1=O | 6.70 | 14675 | 2.94 | – | – | – | –
CCOC(=O)c1cn(CP(=O)(OC(C)C)OC(C)C)c2ccccc2c1=O | 5.14 | 316.4 | 2.31 | – | – | – | –
Cc1cn([C@H]2C[C@H](N=[N+]=[N-])[C@@H](CO)O2)c(=O)[nH]c1=O [ZIDOVUDINE] | 6.80 | – | 0.128 | – | – | – | –

More lines, main results first:

pEC50 [1] | SMILES | Ratio CC50/EC50 [2] | CC50 at 168 h [3] [mM] | pEC50 [4] | Ratio CC50/EC50 [5] | pEC50 [6] | pKi [7]
4.42 | CCOC(=O)c1cn(CP(=O)(OC(C)C)OC(C)C)c2ccc([N+](=O)[O-])cc2c1=O | – | 0.931 | – | – | – | –
6.40 | CCOC(=O)c1cn(CP(=O)(OC(C)C)OC(C)C)c2ccc(F)cc2c1=O | 6240 | 2.5 | – | – | – | –
4.66 | CCOC(=O)c1cn(CP(=O)(OC(C)C)OC(C)C)c2cc([N+](=O)[O-])ccc2c1=O | 36.9 | 0.812 | – | – | – | –
4.25 | CCOC(=O)c1cn(CP(=O)(OC(C)C)OC(C)C)c2ccc(Br)cc2c1=O | 14.3 | 0.802 | – | – | – | –
5.09 | CCOC(=O)c1cn(CP(=O)(OC(C)C)OC(C)C)c2ccc(Cl)cc2c1=O | 152.4 | 1.23 | – | – | – | –
4.67 | CCOC(=O)c1cn(CP(=O)(OC(C)C)OC(C)C)c2ccc(C)cc2c1=O | 61.3 | 1.31 | – | – | – | –
4.68 | CCOC(=O)c1cn(CP(=O)(OC(C)C)OC(C)C)c2cc(Cl)ccc2c1=O | 39.4 | 0.828 | – | – | – | –
4.21 | CCOC(=O)c1cn(CP(=O)(OC(C)C)OC(C)C)c2cc(Br)ccc2c1=O | 11.9 | 0.731 | – | – | – | –
